The test system of data set [1] is HUVEC. Put plainly: Inhibition of IL-1beta-induced alphav, beta3, beta5, alpha5, beta1 and alphavbeta3 expressing HUVEC adhesion to fibronectin at 0.1 to 10 uM after 30 mins by crystal violet staining method. In kind it is functional, cell-based. The following applies: Homo sapiens. An outline of the steps:
(§1)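 Wells coated overnight at 4 °C with fibronectin (1 μg/mL) or vitronectin (10 μg/mL), blocked with 1% BSA/PBS 1 h at 37 °C. Cells in serum-free medium were preincubated with ligand (final 0.1, 1 or 10 μM) 30 min at 37 °C, then seeded at 4–5 × 10⁴/well for 2 h at 37 °C. HUVEC were IL-1β (400 U/mL)-stimulated; melanoma runs included 2 mmol/L MnCl₂. Adherent cells were stained with crystal violet, read at 540 nm, triplicate, ≥3 repeats.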

Data set [2] has as its target T1, Integrin alpha-V/beta-3 (Homo sapiens, UniProt P05106+P06756). In words: Inhibition of integrin alphavbeta3 expressing human A375M cell adhesion to vitronectin at 0.1 to 10 uM after 30 mins by crystal violet staining method in presence of 2 mmol/L of MnCl2. In kind it is protein-complex assay. An outline of the steps: as §1
Data set [3] deals with T1, Integrin alpha-V/beta-3. Put plainly: Inhibition of integrin alphaVbeta3 expressing human A375M cell adhesion to fibronectin at 0.1 to 10 uM after 30 mins by crystal violet staining method in presence of 2 mmol/L of MnCl2. The class given is protein-complex assay. An outline of the steps:
as §1

Data set [4] relates to HUVEC. Put plainly: Inhibition of IL-1beta-induced alphaV, beta3, beta5, alpha5, beta1, and alphavbeta3 expressing HUVEC adhesion to vitronectin at 0.1 to 10 uM after 30 mins by crystal violet staining method. The class given is functional, cell-based. The following applies: Homo sapiens. The method in brief: as §1
The test system of data set [5] is HDF. Put plainly: Inhibition of HDF adhesion to fibronectin at 0.1 to 10 uM after 30 mins by crystal violet staining method. In kind it is functional. The settings on record: Homo sapiens. An outline of the steps:
as §1

The target in data set [6] is T1, Integrin alpha-V/beta-3. Put plainly: Displacement of [125I] echistatin from alphaVbeta3 integrin isolated from human placenta after 3 hrs by liquid scintillation counter. (Displacement assays read how much labelled ligand stays bound in the presence of the test substance.)
Target sequence in this assay (P05106 27-788 limits assumed): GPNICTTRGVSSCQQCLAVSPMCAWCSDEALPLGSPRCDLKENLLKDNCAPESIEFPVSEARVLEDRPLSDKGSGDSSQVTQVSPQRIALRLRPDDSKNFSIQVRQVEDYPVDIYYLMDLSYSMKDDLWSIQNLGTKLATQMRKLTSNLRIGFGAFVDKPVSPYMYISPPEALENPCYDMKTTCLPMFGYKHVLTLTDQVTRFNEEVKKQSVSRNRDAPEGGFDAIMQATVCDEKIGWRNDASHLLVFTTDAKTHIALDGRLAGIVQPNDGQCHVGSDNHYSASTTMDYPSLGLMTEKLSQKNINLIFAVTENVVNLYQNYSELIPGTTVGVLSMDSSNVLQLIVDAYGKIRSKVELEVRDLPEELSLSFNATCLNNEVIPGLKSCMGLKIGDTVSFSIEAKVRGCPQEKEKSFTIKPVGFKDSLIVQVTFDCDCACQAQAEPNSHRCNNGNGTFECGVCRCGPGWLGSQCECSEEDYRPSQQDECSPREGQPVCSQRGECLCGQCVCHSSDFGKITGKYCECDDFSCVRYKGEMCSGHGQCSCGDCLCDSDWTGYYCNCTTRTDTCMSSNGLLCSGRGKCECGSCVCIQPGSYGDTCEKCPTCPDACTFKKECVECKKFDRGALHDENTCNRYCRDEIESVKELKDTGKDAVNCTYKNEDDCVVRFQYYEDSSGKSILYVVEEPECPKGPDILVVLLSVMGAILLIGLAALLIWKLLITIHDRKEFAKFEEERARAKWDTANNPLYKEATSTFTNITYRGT
Target sequence in this assay (P06756 31-889 limits assumed): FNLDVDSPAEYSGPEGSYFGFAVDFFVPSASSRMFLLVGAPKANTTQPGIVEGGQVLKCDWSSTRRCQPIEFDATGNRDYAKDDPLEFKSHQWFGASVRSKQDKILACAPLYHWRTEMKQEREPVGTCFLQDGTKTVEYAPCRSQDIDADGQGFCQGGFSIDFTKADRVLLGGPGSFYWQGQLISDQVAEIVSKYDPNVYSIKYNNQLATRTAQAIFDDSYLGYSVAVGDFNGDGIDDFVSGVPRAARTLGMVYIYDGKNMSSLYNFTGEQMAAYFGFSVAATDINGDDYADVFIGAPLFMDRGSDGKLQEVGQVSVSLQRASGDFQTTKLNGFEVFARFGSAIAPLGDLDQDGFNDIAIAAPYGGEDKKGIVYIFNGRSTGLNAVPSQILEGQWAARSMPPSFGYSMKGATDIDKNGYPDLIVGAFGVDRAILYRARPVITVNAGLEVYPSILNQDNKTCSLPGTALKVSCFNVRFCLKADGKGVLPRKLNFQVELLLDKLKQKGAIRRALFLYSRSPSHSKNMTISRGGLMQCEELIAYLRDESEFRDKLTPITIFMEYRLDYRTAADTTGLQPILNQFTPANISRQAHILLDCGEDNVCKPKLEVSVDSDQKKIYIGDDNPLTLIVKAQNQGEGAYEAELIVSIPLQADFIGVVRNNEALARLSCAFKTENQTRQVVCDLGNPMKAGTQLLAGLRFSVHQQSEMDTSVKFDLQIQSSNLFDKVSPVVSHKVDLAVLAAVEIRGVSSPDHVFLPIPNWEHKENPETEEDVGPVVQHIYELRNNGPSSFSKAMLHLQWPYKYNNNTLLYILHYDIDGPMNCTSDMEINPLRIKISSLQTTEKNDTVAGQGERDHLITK
Target sequence in this assay (P06756 891-1048 limits assumed): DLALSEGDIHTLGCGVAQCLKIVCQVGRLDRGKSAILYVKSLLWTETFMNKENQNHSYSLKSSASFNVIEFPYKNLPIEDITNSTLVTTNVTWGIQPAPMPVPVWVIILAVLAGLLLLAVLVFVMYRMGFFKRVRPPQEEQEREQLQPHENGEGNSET
In data set [7] the test system is HDF. Put plainly: Inhibition of HDF adhesion to vitronectin at 0.1 to 10 uM after 30 mins by crystal violet staining method. The class given is functional. The following applies: Homo sapiens. The method in brief: as §1
Data set [8] deals with HUVEC. In words: Antiangiogenic activity against HUVEC seeded on matrigel layer assessed as inhibition of capillary like tube formation at 0.01 uM to 10 uM after 16 to 18 hrs by microscopic analysis. The following applies: Homo sapiens. The class given is functional, cell-based.
A further data set has as its system Mus musculus. In words: Biodistribution in non tumor bearing iv dosed mouse gallbladder after 120 mins by micro SPECT-CT analysis. The class given is ADME, organism-based, Gall bladder. The settings on record: in vivo, 2 h.
The next data set relates to Kidney. Put plainly: Biodistribution in non tumor bearing iv dosed mouse kidney after 120 mins by micro SPECT-CT analysis. The class given is ADME, organism-based. The following applies: in vivo, 2 h.
The test system of another data set is Spleen. Put plainly: Biodistribution in non tumor bearing iv dosed mouse spleen after 1 to 24 hrs by micro SPECT-CT analysis. In kind it is ADME, organism-based. The settings on record: in vivo.
A further data set deals with Thyroid gland. In words: Biodistribution in non tumor bearing iv dosed mouse thyroid after 24 hrs by micro SPECT-CT analysis. In kind it is ADME, organism-based. The following applies: in vivo.
Data set [9] in a line: Drug uptake in human A375M cells xenografted in mouse tumor at 250 uCi, iv after 40 mins by micro SPECT-CT analysis in presence of c[RGD-(3'I-y)-(3R)-carboxymorpholine]. The class given is ADME, organism-based, Neoplasm. The settings on record: in vivo. The method in brief:
(§2)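 SCID bg/bg mice bore s.c. shoulder grafts of 1 × 10⁶ A375 M cells plus 0.5 × 10⁶ TGFβ-activated HDF in PBS/Matrigel 1:1. Under anesthesia on a 37 °C bed, mice received 7–10 MBq tracer in 200 μL saline via tail vein. CT was acquired at 30 min, then SPECT from 40 min pi (20–36 keV window). Displacement runs got cold compound (18 mg/kg) 10 min before tracer. Tumor ROI was normalized to contralateral muscle as (TA−BA)/BA.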
(In general: In xenograft studies the graft and the host belong to different species.)

The nature of data set [10]: Drug uptake in human A375M cells xenografted in SCID mouse tumor at 250 uCi, iv after 40 mins by micro SPECT-CT analysis. The class given is ADME, organism-based, Neoplasm. The following applies: in vivo. An outline of the steps:
as §2

Activity calls are given as the source filed them. The rule behind the calls is not given here.

As a reminder, the IC50 is the concentration that inhibits the measured activity by half. Read a low IC50 as greater potency in that assay. Regarding `N=C(N)NCCC[C@@H]1NC(=O)[C@H]2COCCN2C(=O)[C@@H](Cc2ccc(O)c(I)c2)NC(=O)[C@H](CC(=O)O)NC(=O)CNC1=O`, the inhibition entry in the data set with HUVEC [1], at Integrin alpha-V/beta-3 [2], at Integrin alpha-V/beta-3 [3], in the data set with HUVEC [4], in the data set on HDF [5] and in the data set with HDF [7] was “Active” throughout. This compound also came in with an IC50 at Integrin alpha-V/beta-3 [6] of 48 nM. Moreover, in the data set on HUVEC [8], the inhibition result is “inactive”.

Consider `N=C(N)NCCC[C@@H]1NC(=O)[C@H]2COCCN2C(=O)[C@@H](Cc2ccc(O)c([125I])c2)NC(=O)[C@H](CC(=O)O)NC(=O)CNC1=O`, for which the Drug uptake entry (in the data set with Mus musculus; with Kidney; in the data set on Spleen; in the data set on Thyroid gland; in data set [9]; in [10]) was “Active” throughout.

Take `N=C(N)NCCC[C@@H]1NC(=O)[C@H]2COCCN2C(=O)[C@@H](Cc2ccccc2)NC(=O)[C@H](CC(=O)O)NC(=O)CNC1=O`: the inhibition result in the data set on HUVEC [1], at Integrin alpha-V/beta-3 [2], on Integrin alpha-V/beta-3 [3], in the data set on HUVEC [4], in the data set on HDF [5] and in the data set with HDF [7] was “Active” throughout. For the same compound, in the data set with HUVEC [8], the inhibition entry was “inactive”.

With `N=C(N)NCCC[C@@H]1NC(=O)[C@H]2COCCN2C(=O)[C@@H](Cc2ccc(O)cc2)NC(=O)[C@H](CC(=O)O)NC(=O)CNC1=O`, the inhibition entry with HUVEC [1], at Integrin alpha-V/beta-3 [2], on Integrin alpha-V/beta-3 [3], in the data set with HUVEC [4], in the data set on HDF [5] and in the data set with HDF [7] was “Active” in each case. Moreover, the inhibition entry in the data set on HUVEC [8] is “inactive”.
